According to ChEMBL document CHEMBL3603733, “Synthesis and biological evaluation of (3',5'-dichloro-2,6-dihydroxy-biphenyl-4-yl)-aryl/alkyl-methanone selective CB2 inverse agonist” (Bioorg Med Chem, 2015):
Calls of active or inactive are those of the source. The calls are words filed in the database; no cut-off is given here.

How the values were obtained:
Cannabinoid receptor 2 [1] = target: T1, Cannabinoid receptor 2 (Homo sapiens, UniProt P34972); experiment: Displacement of [3H]-CP55940 from CB2 receptor (unknown origin) expressed in HEK-CNG cell membranes after 90 mins by liquid scintillation counting analysis
Cannabinoid receptor 2 [2] = target: T1, Cannabinoid receptor 2; experiment: Inverse agonist activity at CB2 receptor (unknown origin) expressed in HEK cells assessed as increase in cAMP production measured at 50 mins by ACTOne dye-based fluorescence assay in presence of forskolin and Ro 20-1724; format: functional, cell-based, HEK293
Outline: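 HEK-CNG+CB1 or HEK-CNG+CB2 cells, plus parental HEK-CNG, were plated at 50,000 cells/well in DMEM with 10% FBS the day before. Membrane potential dye was loaded for 1 h in the dark at room temperature. At least six biological replicates were run, with non-linear fitting.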

Cannabinoid receptor 1 [3] = target: T2, Cannabinoid receptor 1 (Homo sapiens, UniProt P21554); experiment: Inverse agonist activity at CB1 receptor (unknown origin) expressed in HEK cells assessed as increase in cAMP production measured at 50 mins by ACTOne dye-based fluorescence assay in presence of forskolin and Ro 20-1724; format: functional, cell-based, HEK293
Outline: (§1)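 HEK-CNG+CB1 or HEK-CNG+CB2 cells, plus parental HEK-CNG, were plated at 50,000 cells/well in DMEM with 10% FBS the day before. Membrane potential dye was loaded for 1 h in the dark at room temperature. Ligands were added at 5x10⁻⁶ to 5x10⁻¹⁰ final, with 25 µM Ro 20-1724 and 800 nM forskolin, in DPBS with 2.5% DMSO. Fluorescence (Ex 540, Em 590 nm) was read at 50 min. At least six biological replicates were run, with non-linear fitting.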

Cannabinoid receptor 1 [4] = target: T2, Cannabinoid receptor 1; experiment: Displacement of [3H]-CP55940 from CB1 receptor (unknown origin) expressed in HEK-CNG cell membranes after 90 mins by liquid scintillation counting analysis
Cannabinoid receptor 2 [5] = target: T1, Cannabinoid receptor 2; experiment: Inverse agonist activity at CB2 receptor (unknown origin) expressed in HEK cells assessed as increase in cAMP production at 5 x 10^-6 to 5 x 10^-10 M measured at 50 mins by ACTOne dye-based fluorescence assay in presence of forskolin and Ro 20-1724 relative to control; format: functional, cell-based; details: HEK293
Outline: as §1

Cannabinoid receptor 1 [6] = target: T2, Cannabinoid receptor 1; experiment: Inverse agonist activity at CB1 receptor (unknown origin) expressed in HEK cells assessed as increase in cAMP production at 5 x 10^-6 to 5 x 10^-10 M measured at 50 mins by ACTOne dye-based fluorescence assay in presence of forskolin and Ro 20-1724 relative to control; format: functional, cell-based; details: HEK293
Outline: as §1

Cannabinoid receptor 2 [7] = target: T1, Cannabinoid receptor 2; experiment: Non-competitive antagonist activity at CB2 receptor (unknown origin) expressed in HEK cells incubated in dark condition for 30 mins prior to CP55940 addition measured at 50 mins by Schild plot analysis; format: cell-based; details: HEK293
Outline: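 HEK-CNG+CB2 cells were loaded with membrane potential dye. After 30 min, antagonist in DPBS with 2.5% DMSO was added and incubated 30 more min in the dark at room temperature. CP 55,940 was then added with 25 µM Ro 20-1724 and 800 nM forskolin (final). Fluorescence was read at 50 min.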

Homo sapiens = species on record: Homo sapiens; experiment: Selectivity ratio of Ki for CB1 receptor (unknown origin) to Ki for CB2 receptor (unknown origin)

T1 sequence (P34972 whole entry): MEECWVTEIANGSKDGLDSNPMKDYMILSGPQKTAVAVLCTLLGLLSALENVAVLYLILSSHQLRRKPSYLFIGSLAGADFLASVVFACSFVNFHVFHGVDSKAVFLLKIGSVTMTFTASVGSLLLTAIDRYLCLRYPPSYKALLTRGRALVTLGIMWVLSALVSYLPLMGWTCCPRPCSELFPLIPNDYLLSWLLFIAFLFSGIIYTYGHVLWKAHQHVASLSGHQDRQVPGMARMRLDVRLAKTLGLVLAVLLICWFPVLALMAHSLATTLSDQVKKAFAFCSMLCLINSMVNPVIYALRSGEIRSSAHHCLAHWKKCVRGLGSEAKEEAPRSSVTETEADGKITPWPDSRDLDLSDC
T2 sequence (P21554 whole entry): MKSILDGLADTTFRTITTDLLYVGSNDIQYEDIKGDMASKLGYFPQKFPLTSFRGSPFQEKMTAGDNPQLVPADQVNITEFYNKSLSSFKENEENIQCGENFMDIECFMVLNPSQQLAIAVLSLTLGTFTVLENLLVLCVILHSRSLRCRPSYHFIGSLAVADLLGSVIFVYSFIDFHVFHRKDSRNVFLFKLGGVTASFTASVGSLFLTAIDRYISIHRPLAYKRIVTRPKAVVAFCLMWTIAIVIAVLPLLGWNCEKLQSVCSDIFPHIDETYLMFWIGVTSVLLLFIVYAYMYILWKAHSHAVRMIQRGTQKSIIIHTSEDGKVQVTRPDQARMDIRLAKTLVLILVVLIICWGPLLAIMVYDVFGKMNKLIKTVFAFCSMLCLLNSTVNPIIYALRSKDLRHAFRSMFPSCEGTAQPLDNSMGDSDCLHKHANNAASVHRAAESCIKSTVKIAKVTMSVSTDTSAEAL

Compound	Ki (Cannabinoid receptor 2 [1])	EC50 (Cannabinoid receptor 2 [2]; hek293)	EC50 (Cannabinoid receptor 1 [3]; hek293)	Ki (Cannabinoid receptor 1 [4])	EC50 (Cannabinoid receptor 2 [2]; read-out: EC50)	Efficacy (Cannabinoid receptor 2 [5])	Efficacy (Cannabinoid receptor 1 [6])	inhibition (Cannabinoid receptor 2 [7])	Ratio Ki (Homo sapiens)	EC50 (Cannabinoid receptor 1 [3]; read-out: EC50)
O=C(c1cccc(C(F)(F)F)c1)c1cc(O)c(-c2cc(Cl)cc(Cl)c2)c(O)c1	> 10 µM	Not Active	Not Active	4.13 µM						
O=C(c1ccc(O)cc1)c1cc(O)c(-c2cc(Cl)cc(Cl)c2)c(O)c1	> 10 µM		Not Active	> 10 µM	> 5 µM	75.6%	inactive			
Cc1cccc(C(=O)c2cc(O)c(-c3cc(Cl)cc(Cl)c3)c(O)c2)c1	2.62 µM	Not Active	Not Active	> 10 µM						
CCCCc1ccc(C(=O)c2cc(OC)c(-c3cc(Cl)cc(Cl)c3)c(OC)c2)cc1	> 10 µM	Not Active	Not Active	> 10 µM		inactive	inactive			
CCc1ccc(C(=O)c2cc(O)c(-c3cc(Cl)cc(Cl)c3)c(O)c2)cc1	0.0376 µM		Not Active	1.14 µM	0.0295 µM	52.2%		Active		
CCCCc1ccc(C(=O)c2cc(O)c(-c3cc(Cl)cc(Cl)c3)c(O)c2)cc1	0.464 µM		Not Active	> 10 µM	0.254 µM	176%	inactive	Active	> 21.5	
Cc1cc(C)cc(C(=O)c2cc(O)c(-c3cc(Cl)cc(Cl)c3)c(O)c2)c1	> 10 µM	Not Active	Not Active	> 10 µM		inactive	inactive			
COc1cc(C(=O)c2ccc(C)cc2)cc(OC)c1-c1cc(Cl)cc(Cl)c1	> 10 µM	Not Active	Not Active	> 10 µM		inactive	inactive			
Cc1ccc(Cn2nc(C(=O)NC3C4(C)CCC(C4)C3(C)C)cc2-c2ccc(Cl)c(C)c2)cc1 (configuration not stated) [SR-144528]			Not Active			80.8%	inactive			
CC(C)c1ccc(C(=O)c2cc(O)c(-c3cc(Cl)cc(Cl)c3)c(O)c2)cc1	0.161 µM		Not Active	3.33 µM	0.182 µM	56%				
O=C(c1ccc(Cl)cc1)c1cc(O)c(-c2cc(Cl)cc(Cl)c2)c(O)c1	0.121 µM			4.65 µM	0.0897 µM	119%	169%		38.5	3.28 µM
O=C(c1cc(O)c(-c2cc(Cl)cc(Cl)c2)c(O)c1)C1CCCCC1	1.59 µM			0.299 µM	2.54 µM	inactive	inactive		0.19	> 5 µM
CCCCc1ccc(C(=O)c2cc(O)c(-c3cc(Cl)cc(Cl)c3)c(OC)c2)cc1	> 10 µM		Not Active	> 10 µM	> 5 µM	108%				
COc1cc(C(=O)c2ccc(Cl)cc2)cc(OC)c1-c1cc(Cl)cc(Cl)c1	> 10 µM	Not Active	Not Active	> 10 µM						
COc1cc(C(=O)c2ccc(C)cc2)cc(O)c1-c1cc(Cl)cc(Cl)c1	> 10 µM		Not Active	> 10 µM	> 5 µM	129%				
COc1cc(C(=O)c2ccc(Cl)cc2)cc(O)c1-c1cc(Cl)cc(Cl)c1	> 10 µM			> 10 µM	> 5 µM	97.5%	71.3%			2.88 µM
Cc1ccc(C(=O)c2cc(O)c(-c3cc(Cl)cc(Cl)c3)c(O)c2)cc1	0.258 µM		Not Active	9.43 µM	0.118 µM	230%	inactive		36.6	
O=C(c1ccccc1)c1cc(O)c(-c2cc(Cl)cc(Cl)c2)c(O)c1			Not Active			54.8%	inactive	Active	39.4	
CC(C)(C)c1ccc(C(=O)c2cc(O)c(-c3cc(Cl)cc(Cl)c3)c(O)c2)cc1	3.17 µM		Not Active	2.53 µM	3.97 µM	275%				
CCc1cccc(C(=O)c2cc(O)c(-c3cc(Cl)cc(Cl)c3)c(O)c2)c1	1.72 µM		Not Active	> 10 µM	> 5 µM	184%	inactive		> 5.82	
CCCCCCC(=O)c1cc(O)c(-c2cc(Cl)cc(Cl)c2)c(O)c1	> 10 µM	Not Active	Not Active	> 10 µM						
O=C(c1ccc(C(F)(F)F)cc1)c1cc(O)c(-c2cc(Cl)cc(Cl)c2)c(O)c1	> 10 µM			> 10 µM	> 5 µM	49.7%	37%			> 5 µM
CCCc1ccc(C(=O)c2cc(O)c(-c3cc(Cl)cc(Cl)c3)c(O)c2)cc1	0.0599 µM		Not Active	> 10 µM	0.0288 µM	50%				
